Measurements reported in ChEMBL document CHEMBL4024790 (J Med Chem, 2018).
Active and inactive are the calls of the source. The calls are words filed in the database; no cut-off is given here.

Legend:
Cytochrome P450 1A2 = target: T1, Cytochrome P450 1A2 (Homo sapiens, UniProt P05177); assay: Induction of CYP1A2 (unknown origin); type: ADME
T1 sequence (P05177 whole entry): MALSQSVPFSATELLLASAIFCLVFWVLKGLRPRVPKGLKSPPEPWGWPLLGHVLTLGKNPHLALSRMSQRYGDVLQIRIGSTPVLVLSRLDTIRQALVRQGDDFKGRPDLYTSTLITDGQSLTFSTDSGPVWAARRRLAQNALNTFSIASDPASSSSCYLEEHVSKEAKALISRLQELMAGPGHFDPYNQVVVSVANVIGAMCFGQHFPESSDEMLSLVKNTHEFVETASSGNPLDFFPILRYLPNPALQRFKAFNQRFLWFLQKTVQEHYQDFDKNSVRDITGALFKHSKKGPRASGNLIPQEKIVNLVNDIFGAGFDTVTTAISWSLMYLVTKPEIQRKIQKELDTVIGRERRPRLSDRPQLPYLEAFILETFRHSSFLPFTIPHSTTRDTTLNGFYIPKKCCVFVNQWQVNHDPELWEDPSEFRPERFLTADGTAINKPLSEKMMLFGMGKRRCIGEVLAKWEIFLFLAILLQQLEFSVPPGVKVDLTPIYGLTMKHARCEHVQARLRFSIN

[1] = Tmax in beagle dog at 5 mg/kg, po administered via gavage by LC-MS/MS analysis; type: ADME, organism-based, Canis lupus familiaris; conditions: in vivo
[2] = Intrinsic clearance in human hepatocytes; type: ADME, cell-based, Hepatocyte; conditions: read-out: CLH
[3] = target: T2, cGMP-dependent 3',5'-cyclic phosphodiesterase (Rattus norvegicus, UniProt Q01062); assay: Displacement of radiolabeled 4-(azetidin-1-yl)-3-[5-[4-(trifluoromethyl)phenyl]-1H-pyrazol-4-yl]-1-(tritritiomethyl)pyrazolo[3,4-d]pyrimidine from PDE2A in rat striatal membranes after 30 mins by liquid scintillation counting method; type: cell membranes, Striatum, Membrane
T2 sequence (Q01062 whole entry): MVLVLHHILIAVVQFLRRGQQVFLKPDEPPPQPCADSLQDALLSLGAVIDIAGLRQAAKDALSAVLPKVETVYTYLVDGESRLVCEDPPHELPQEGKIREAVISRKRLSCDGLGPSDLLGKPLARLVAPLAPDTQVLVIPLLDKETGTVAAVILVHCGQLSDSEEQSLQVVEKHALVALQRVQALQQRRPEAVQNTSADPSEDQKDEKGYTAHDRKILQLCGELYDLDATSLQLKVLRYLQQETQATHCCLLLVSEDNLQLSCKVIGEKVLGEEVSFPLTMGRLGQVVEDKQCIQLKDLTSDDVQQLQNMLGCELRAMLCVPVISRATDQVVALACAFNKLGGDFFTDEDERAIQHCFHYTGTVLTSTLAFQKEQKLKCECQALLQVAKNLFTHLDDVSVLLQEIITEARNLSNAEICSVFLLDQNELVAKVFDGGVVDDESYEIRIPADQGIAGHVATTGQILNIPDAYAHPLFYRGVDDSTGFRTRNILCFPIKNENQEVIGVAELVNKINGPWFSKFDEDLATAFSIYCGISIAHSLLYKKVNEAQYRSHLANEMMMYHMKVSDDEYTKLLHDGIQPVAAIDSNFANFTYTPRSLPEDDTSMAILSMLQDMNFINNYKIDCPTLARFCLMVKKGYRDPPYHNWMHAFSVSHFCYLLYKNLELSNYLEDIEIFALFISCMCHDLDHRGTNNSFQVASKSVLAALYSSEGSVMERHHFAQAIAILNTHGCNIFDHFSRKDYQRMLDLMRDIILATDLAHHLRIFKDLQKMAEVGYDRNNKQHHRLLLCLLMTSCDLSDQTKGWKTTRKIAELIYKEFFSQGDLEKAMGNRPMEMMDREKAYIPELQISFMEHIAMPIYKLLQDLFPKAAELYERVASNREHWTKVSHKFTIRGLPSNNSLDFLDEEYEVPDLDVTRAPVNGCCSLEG

[4] = Passive permeability in RRCK cells; type: ADME, cell-based, Canis lupus familiaris, MDCKII-LE; conditions: dog, MDCK; read-out: permeability
Plasma = assay: Drug uptake in rat plasma at 5 to 250 mg/kg/day, po up to 15 days by microscopic method; type: ADME, organism-based; conditions: in vivo, 360 h
How it was run: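 Exploratory rat toxicity study, oral dosing at 5, 50 and 250 mg/kg/day for up to 15 days, with microscopic examination of heart and vasculature and measurement of plasma and brain exposure.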

Liver [5] = assay: Drug metabolism in dog liver microsomes assessed as 3-(7-methyl-5-(1-methyl-5-(5-(trifluoromethyl)pyridin-2-yl)-1H-pyrazol-4-yl)imidazo[1,5-f][1,2,4]triazin-4-ylamino)propanoic acid formation at 1 to 50 uM after 1 hr by LC-MS/MS analysis; type: ADME, Canis lupus familiaris, microsome
How it was run: (§1)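 Rat, dog or human liver microsomes or hepatocytes (P450 0.35–0.5 µM final) incubated with compound at 1, 10 or 50 µM in 100 mM phosphate buffer with 1 mM NADP regenerating system, 37°C for 1 h; quenched with 4 volumes acetonitrile, centrifuged, supernatant evaporated, reconstituted in 5% aqueous acetonitrile and analysed by reversed-phase LC.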

Liver [6] = assay: Drug metabolism in human liver microsomes assessed as 1-(7-methyl-5-(1-methyl-5-(5-(trifluoromethyl)pyridin-2-yl)-1H-pyrazol-4-yl)imidazo[1,5-f][1,2,4]triazin-4-yl)azetidin-3-ol formation at 1 to 50 uM after 1 hr by LC-MS/MS analysis; type: ADME, microsome; how it was run: as §1
[7] = Ratio of unbound brain concentration to unbound plasma concentration in po dosed Cynomolgus monkey; type: ADME, organism-based, Macaca fascicularis; conditions: brain and plasma, read-out: K(p,uu,brain)
[8] = Oral bioavailability in beagle dog at 5 mg/kg administered via gavage by LC-MS/MS analysis; type: ADME, organism-based, Canis lupus familiaris; conditions: in vivo
Rattus norvegicus = assay: Reversal of MK-801-induced disruption of low frequency cortical delta oscillation in Sprague-Dawley rat brain at 0.1 mg/kg, iv up to 55 mins by electrophysiology method; type: functional, organism-based
Mus musculus [9] = species on record: Mus musculus; assay: Effect on cAMP level in CD-1 mouse brain striatum by immunoassay; type: functional
How it was run: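 CD-1 mice dosed SC (solution in 20% SBE-β-CD with 2 molar equivalents 1N HCl, 1 mL/kg); euthanized by focused microwave irradiation of brain; cortex, striatum, hippocampus homogenized in 0.5 N HCl, centrifuged; cyclic nucleotides in supernatant by enzyme immunoassay. Unbound brain exposure from satellite animals; dose-response and time-course data combined with linear model; one-way ANOVA with Fisher's PLSD.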

[10] = Tmax in Wistar Han rat at 5 mg/kg, po administered via gavage by LC-MS/MS analysis; type: ADME, organism-based; conditions: in vivo
Mus musculus [11] = assay: In vivo effect on phosphorylated CREB level in CD-1 mouse brain striatum by immunoassay; type: functional, organism-based
Canis familiaris [12] = assay: Toxicity in dog up to 30 mg/kg, po administered as single dose by microscopic method; type: organism-based, Canis lupus familiaris; conditions: in vivo
Mus musculus [13] = assay: In vivo effect on phosphorylated CREB level in CD-1 mouse brain cortex by immunoassay; type: functional, organism-based
Canis familiaris [14] = species on record: Canis familiaris; assay: Toxicity in dog assessed as effect on CNS up to 1 month by microscopic method; design: species or system Canis lupus familiaris; conditions: in vivo
[15] = Drug metabolism in human hepatocytes assessed as 3-(7-methyl-5-(1-methyl-5-(5-(trifluoromethyl)pyridin-2-yl)-1H-pyrazol-4-yl)imidazo[1,5-f][1,2,4]triazin-4-ylamino)propanoic acid formation at 1 to 50 uM after 1 hr by LC-MS/MS analysis; type: ADME, cell-based, Hepatocyte; how it was run: as §1

Compound: Cc1nc(-c2cnn(C)c2-c2ccc(C(F)(F)F)cn2)c2c(N3CCC3)ncnn12 [PF-05180999]
- Activity (Cytochrome P450 1A2): Not Active
- Tmax [1]: 15 min
- CLint scaled [2]: 44 mL/min/kg
- Ki [3]: 4.2 nM
- Papp [4]: 26 ×10⁻⁶ cm/s
- Drug uptake (Plasma): Active
- Drug metabolism (Liver [5]): Metabolite_Detected
- Drug metabolism (Liver [6]): Metabolite_Detected
- Kp uu [7]: 0.6
- bioavailability [8]: 57%
- Activity (Rattus norvegicus): Active
- Activity (Mus musculus [9]): inactive
- Tmax [10]: 4.8 min
- Activity (Mus musculus [11]): inactive
- Activity (Canis familiaris [12]): Non-Toxic
- Activity (Mus musculus [13]): inactive
- Activity (Canis familiaris [14]): Toxic
- Drug metabolism [15]: Metabolite_Detected
